Read-outs that look alike come from different tables or passages of the source.
What was measured:
[1] = test system: P. falciparum (3D7 strain); test: Antiplasmodial activity, LDH assay; format: cell-based
[2] = test system: intracellular amastigotes of L. panamensis (MHOM/CO/87/UA140-EGFP strain); test: Antileishmanial activity on intracellular amastigotes, flow cytometry; format: cell-based
Procedure, shortened: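 U-937 cells (3 × 10^5 cells/mL, RPMI-1640, 0.1 μg/mL PMA) infected with stationary-phase EGFP-transfected promastigotes at 15:1 for 3 h at 34 °C, then washed. After 24 h, test compound was added at 50, 12.5, 3.125 and 0.78 μg/mL for 72 h at 37 °C, 5% CO2. Amphotericin B served as positive control. Detached cells were read by flow cytometry (488/525 nm, 10,000 events). EC50 was by probit from MFI relative to untreated wells. Triplicates, ≥2 independent experiments.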

[3] = test system: human monocytes (U-937 ATCC CRL-1593.2); test: Cytotoxic activity, MTT assay on U-937 cells; format: cell-based; settings: 72 h
Procedure, shortened: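 Exponential-phase cells at 1 × 10^5 cells/mL in RPMI-1640 with 10% FBS. Test compound (200, 50, 12.5, 3.125 μg/mL) was added in PBS with 0.5% DMSO for 72 h at 37 °C, 5% CO2. MTT was then added for 3 h, the reaction stopped with isopropanol/SDS, and absorbance read at 570 nm. Viability was taken relative to untreated cells, with blank subtraction. LC50 was by probit linear regression. Triplicates, ≥2 independent experiments.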

[4] = test system: Trypanosoma cruzi (Tulahuen strain transfected with the β-galactosidase gene); test: Antitrypanosomal activity on intracellular amastigotes, β-galactosidase readout; format: cell-based; settings: read-out: Trypanosomal CE50; intracellular amastigotes in U-937 cells, 72 h
[5] = Electrochemical measurements; format: physicochemical; settings: cyclical cathodic and anodic currents, low potential range, ACN, TBAB 0.1 M
Procedure, shortened: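 Cyclic voltammetry used a glassy carbon working electrode, Ag/AgCl reference and platinum counter electrode, in acetonitrile with 0.1 M TBAB as supporting electrolyte. The scan ran from −1.5 to 2.5 V at 150 mV/s. p-Quinone was run under the same conditions as experimental control.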

[6] = read-out: Plasmodial CE50, 3D7 strain, 72 h
[7] = read-out: Leishmanial CE50, intracellular amastigotes in U-937 cells, 72 h
[8] = Plasmodium falciparum, 3D7, 72 h, read-out: Plasmodial CE50, 3D7 strain, 72 h
[9] = Leishmania panamensis, U-937, 72 h, read-out: Leishmanial CE50
[10] = Leishmania panamensis, read-out: Antileishmanial activity

Molecule	Cytotoxicity CL50 [3]	EC50 [1, 8]	EC50 [2, 9]	also measured
3-(4-Chlorobenzyl)-4H-thiochromen-4-one 1,1-dioxide [Compound 14c]	20.81 µM	–	–	EC50 [1, 6]: 46.7 µM; EC50 ([2]; read-out: Antileishmanial activity, Table 2, own compounds, repeats Table 1): 18.2 µM; EC50 [2, 7]: 18.2 µM; EC50 [4]: 129 µM
6-Phenyl-4H-thiochromen-4-one 1,1-dioxide [Compound 21d]	276.03 µM	–	–	EC50 [1, 6]: 75.4 µM; EC50 [2, 7]: 691 µM; EC50 [4]: 260 µM
6-Phenyl-4H-thiochromen-4-one 1,1-dioxide [Compound 21e]	254.35 µM	–	–	EC50 [1, 6]: 61.4 µM; EC50 [2, 7]: 74 µM; EC50 [4]: 735 µM
O=C1C=CS(=O)(=O)c2ccccc21 [Compound 6a, 4H-Thiochromen-4-one 1,1-dioxide]	–	717 µM	137 µM	electrochemical behavior [5]: unexpected capacitive behavior
O=C1C=CS(=O)(=O)c2ccc(F)cc21 [Compound 6b, 6-Fluoro-4H-thiochromen-4-one 1,1-dioxide]	274.83 µM	111 µM	–	–
O=C1C=CS(=O)(=O)c2ccc(Cl)cc21 [Compound 6c, 6-Chloro-4H-thiochromen-4-one 1,1-dioxide]	215.05 µM	89.9 µM	–	–
O=C1C=CS(=O)(=O)c2ccc(Br)cc21 [Compound 6d, 6-Bromo-4H-thiochromen-4-one 1,1-dioxide]	–	71.2 µM	106 µM	–
O=C1C=CS(=O)(=O)c2cc(Br)ccc21 [Compound 6e, 7-Bromo-4H-thiochromen-4-one 1,1-dioxide]	252.48 µM	76.3 µM	–	–
O=C1C=CS(=O)(=O)c2c(Br)cccc21 [Compound 6f, 8-Bromo-4H-thiochromen-4-one 1,1-dioxide]	318.45 µM	82.8 µM	149 µM	–
CC1=CC(=O)c2ccccc2S1(=O)=O [Compound 11a, 2-Methyl-4H-thiochromen-4-one 1,1 dioxide]	59.12 µM	140 µM	35.6 µM	–
O=C1C(Cc2ccccc2Cl)=CS(=O)(=O)c2ccccc21 [Compound 14a, 3-(2-Chlorobenzyl)-4H-thiochromen-4-one 1,1-dioxide]	83.61 µM	71.2 µM	289 µM	–
O=C1C(Cc2ccc(Cl)cc2)=CS(=O)(=O)c2ccccc21 [Compound 14b, 3-(4-Chlorobenzyl)-4H-thiochromen-4-one 1,1-dioxide]	–	50.6 µM	63.6 µM	EC50 [2, 10]: 63.6 µM
O=C1C(Cc2ccco2)=CS(=O)(=O)c2ccccc21 [Compound 17a, 3-(Furan-2-yl-methyl)-4H-thiochromen-4-one 1,1-dioxide]	–	70.2 µM	72.9 µM	EC50 [2, 10]: 72.9 µM
O=C1C(Cc2cccs2)=CS(=O)(=O)c2ccccc21 [Compound 17b, 3-(Thiophen-2-yl-methyl)-4H-thiochromen-4-one 1,1-dioxide]	12.70 µM	99.3 µM	16.5 µM	EC50 [2, 10]: 16.5 µM
O=C1C=CS(=O)(=O)c2ccc(-c3cc(C(F)(F)F)cc(C(F)(F)F)c3)cc21 [Compound 21a, 6-(3,5-Bis(trifluoromethyl)phenyl) 4 H-thiochromen-4-one 1,1-dioxide]	83.61 µM	71.2 µM	289 µM	–
O=C1C=CS(=O)(=O)c2cc(-c3cc(C(F)(F)F)cc(C(F)(F)F)c3)ccc21 [Compound 21b, 7-(3,5-Bis(trifluoromethyl)phenyl)-4H-thiochromen-4-one 1,1-dioxide]	49.16 µM	98.1 µM	102 µM	–
O=C1C=CS(=O)(=O)c2c1cccc2-c1cc(C(F)(F)F)cc(C(F)(F)F)c1 [Compound 21c, 8-(3,5-Bis(trifluoromethyl)phenyl)-4H-thiochromen-4-one 1,1-dioxide]	23.20 µM	71.4 µM	9.3 µM	EC50 [2, 10]: 9.3 µM
